According to ChEMBL document CHEMBL3351932, “Discovery of BI 207524, an indole diamide NS5B thumb pocket 1 inhibitor with improved potency for the potential treatment of chronic hepatitis C virus infection” (J Med Chem, 2014):

How the values were obtained:
Cytochrome P450 2D6 = Cytochrome P450 2D6 (Homo sapiens, UniProt P10635); test: Inhibition of CYP2D6 (unknown origin); assay type: ADME
Hepatitis C virus [1] = test: Antiviral activity against Hepatitis C virus genotype 1b by cell-based replicon assay; assay type: functional, Hepacivirus hominis
[2] = Plasma protein binding in human; assay type: ADME, cell-free; conditions: read-out: PPB (converted)
[3] = Half life in human liver microsomes; assay type: ADME
[4] = Lipophilicity, log D of the compound at pH 7.4; assay type: physicochemical; conditions: buffer
[5] = Mean residence time in dog at 10 mg/kg, po; assay type: ADME, organism-based, Canis lupus familiaris; parameters: dose 10 mg/kg, route oral; conditions: in vivo
In short: (§1)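 Single-compound oral PK after overnight fast; 10 mg/kg given as suspension in 0.5% methylcellulose and 0.3% Tween-80, with or without 1% NMP as added solubilizer; N=3 per dose and route. Plasma kept on ice, centrifuged at 4°C, stored near -20°C, extracted by solid phase, quantified by HPLC-UV or LC/MS against blank-plasma standards (LOQ 7 ng/mL); non-compartmental analysis.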

[6] = Cytotoxicity against human HuH7 cells assessed as cell viability by MTT assay; assay type: cell-based; conditions: Huh-7 cells, read-out: TC50 (the source's name)
Cytochrome P450 2C9 = Cytochrome P450 2C9 (Homo sapiens, UniProt P11712); test: Inhibition of CYP2C9 (unknown origin); assay type: ADME
Cytochrome P450 2C9, sequence (P11712 whole entry): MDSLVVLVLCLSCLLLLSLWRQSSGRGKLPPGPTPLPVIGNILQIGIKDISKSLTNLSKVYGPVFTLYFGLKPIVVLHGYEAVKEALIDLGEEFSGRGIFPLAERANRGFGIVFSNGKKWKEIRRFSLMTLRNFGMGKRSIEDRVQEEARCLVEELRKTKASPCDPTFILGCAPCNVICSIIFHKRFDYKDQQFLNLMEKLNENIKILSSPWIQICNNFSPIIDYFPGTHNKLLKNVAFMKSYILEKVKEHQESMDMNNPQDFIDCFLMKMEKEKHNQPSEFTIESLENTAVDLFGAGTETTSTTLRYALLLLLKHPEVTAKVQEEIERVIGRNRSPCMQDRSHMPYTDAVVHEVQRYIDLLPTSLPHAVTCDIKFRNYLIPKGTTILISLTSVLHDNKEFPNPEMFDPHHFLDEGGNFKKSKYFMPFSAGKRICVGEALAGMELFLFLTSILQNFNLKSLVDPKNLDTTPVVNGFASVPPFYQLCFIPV

Hepatitis C virus [7] = test: Antiviral activity against Hepatitis C virus genotype 1a by cell-based replicon assay; assay type: functional, Hepacivirus hominis; conditions: subtype 1a
Cytochrome P450 1A2 = target: T1, Cytochrome P450 1A2 (Homo sapiens, UniProt P05177); test: Inhibition of CYP1A2 (unknown origin); assay type: ADME
T1 sequence (P05177 whole entry): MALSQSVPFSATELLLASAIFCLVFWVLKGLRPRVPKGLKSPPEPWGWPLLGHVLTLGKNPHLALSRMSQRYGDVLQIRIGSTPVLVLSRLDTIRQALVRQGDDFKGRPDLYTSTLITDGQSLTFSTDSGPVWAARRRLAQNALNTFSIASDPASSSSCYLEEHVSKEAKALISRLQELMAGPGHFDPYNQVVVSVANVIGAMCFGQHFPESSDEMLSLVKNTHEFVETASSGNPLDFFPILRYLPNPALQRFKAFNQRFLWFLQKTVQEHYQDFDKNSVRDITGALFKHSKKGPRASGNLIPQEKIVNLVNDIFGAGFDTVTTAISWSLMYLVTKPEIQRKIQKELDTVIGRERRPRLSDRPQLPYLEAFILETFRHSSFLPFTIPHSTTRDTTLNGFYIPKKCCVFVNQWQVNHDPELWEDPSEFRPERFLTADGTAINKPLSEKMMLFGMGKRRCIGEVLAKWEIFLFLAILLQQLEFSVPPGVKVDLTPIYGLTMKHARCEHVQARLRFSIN

[8] = Clearance in dog at 2 mg/kg, iv; assay type: ADME, organism-based, Canis lupus familiaris; parameters: dose 2 mg/kg, route intravenous; conditions: in vivo
In short: (§2)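 Fasted animals dosed IV by bolus at 2 mg/kg in 70% PEG-400:30% water; N=3 per dose and route. Plasma separated at 4°C, stored near -20°C, solid-phase extracted, assayed by HPLC-UV or LC/MS with blank-plasma calibration (r2 > 0.99, LOQ 7 ng/mL); parameters from non-compartmental analysis.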

[9] = Volume of distribution at steady state in dog at 2 mg/kg, iv; assay type: ADME, organism-based, Canis lupus familiaris; parameters: dose 2 mg/kg, route intravenous; conditions: in vivo, read-out: Vdss; in short: as §2
[10] = Volume of distribution at steady state in rat at 2 mg/kg, iv; assay type: ADME, organism-based; parameters: dose 2 mg/kg, route intravenous; conditions: in vivo, read-out: Vdss; in short: as §2
Hepatitis C virus [11] = test: Antiviral activity against Hepatitis C virus genotype 1b assessed as shift in EC50 by cell-based replicon assay in presence of 40% human serum; assay type: functional, Hepacivirus hominis
[12] = Half life in rat liver microsomes; assay type: ADME
[13] = Cmax in monkey at 10 mg/kg, po; assay type: ADME, organism-based, Macaca mulatta; parameters: dose 10 mg/kg, route oral; conditions: rhesus monkey, in vivo; in short: as §1
Rhesus monkey [14] = test: Half life in monkey at 2 mg/kg, iv; assay type: ADME, organism-based, Macaca mulatta; parameters: dose 2 mg/kg, route intravenous; conditions: in vivo; in short: as §2
[15] = Cardiotoxicity in guinea pig papillary muscles assessed as action potential duration at 90% repolarization
Salmonella typhimurium = test: Mutagenic activity in Salmonella typhimurium by Ames test; assay type: toxicity, organism-based; conditions: salmonella enterica subsp. enterica serovar typhimurium
In short: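 Ames test run with and without metabolic activation at doses up to maximum solubility.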

[16] = Permeability across apical to basolateral side in human Caco2 cells; assay type: ADME, cell-based; conditions: Caco-2, read-out: permeability
[17] = Inhibition of Hepatitis C virus genotype 1b Con1 NS5B RNA dependent RNA polymerase activity using Bright-Glo luciferase substrate by cell-based 1b luciferase reporter assay; parameters: species or system Hepatitis C virus (isolate Con1)
In short: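 Cell-based genotype 1b luciferase reporter replicon assay; EC50 determined in duplicate, values averaged over at least two determinations.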

[18] = Half life in dog at 2 mg/kg, iv; assay type: ADME, organism-based, Canis lupus familiaris; parameters: dose 2 mg/kg, route intravenous; conditions: in vivo; in short: as §2
[19] = Clearance in rat at 2 mg/kg, iv; assay type: ADME, organism-based; parameters: dose 2 mg/kg, route intravenous; conditions: in vivo; in short: as §2
[20] = Half life in rat at 2 mg/kg, iv; assay type: ADME, organism-based; parameters: dose 2 mg/kg, route intravenous; conditions: in vivo; in short: as §2
[21] = Oral bioavailability in rat at 10 mg/kg; assay type: ADME, organism-based; conditions: in vivo; in short: as §1
[22] = Mean residence time in rat at 10 mg/kg, po; assay type: ADME, organism-based; parameters: dose 10 mg/kg, route oral; conditions: in vivo; in short: as §1
[23] = Plasma concentration in rat at 4 mg/kg, po cassette dosing after 1 hr; assay type: ADME, organism-based; parameters: dose 4 mg/kg, route oral
In short: (§3)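 Cassette screen: mixture of 4 compounds, each at 4 mg/kg, dosed orally to 2 rats; plasma sampled at 1 h and 2 h, solid-phase extracted and quantified by HPLC-UV or LC/MS against calibration standards in blank plasma (LOQ 7 ng/mL).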

[24] = Permeability across apical at pH6 to basolateral side at pH 7.4 in human Caco2 cells; assay type: ADME, cell-based; conditions: Caco-2, pH 6, read-out: permeability
In short: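 Caco-2 monolayer permeability measured apical to basolateral, apical side at pH 6.0 and basolateral at pH 7.4.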

[25] = Dissociation constant, pKa of the compound; assay type: physicochemical
In short: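 pKa derived from pH titration curves.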

[26] = AUC in rat at 10 mg/kg, po; assay type: ADME, organism-based; parameters: dose 10 mg/kg, route oral; conditions: plasma; in short: as §1
[27] = Ratio of drug level in rat liver to plasma after 6 hrs; assay type: ADME, cell-free
[28] = AUC in monkey at 10 mg/kg, po; assay type: ADME, organism-based, Macaca mulatta; parameters: dose 10 mg/kg, route oral; conditions: rhesus monkey, plasma; in short: as §1
[29] = Oral bioavailability in dog at 10 mg/kg; assay type: ADME, organism-based, Canis lupus familiaris; conditions: in vivo; in short: as §1
[30] = Inhibition of HCV full-length NS5B polymerase; parameters: species or system Hepacivirus hominis
In short: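 Polymerase inhibition with full-length NS5B enzyme in a biochemical assay; IC50 averaged from duplicate measurements, at least two determinations.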

[31] = AUC in dog at 10 mg/kg, po; assay type: ADME, organism-based, Canis lupus familiaris; parameters: dose 10 mg/kg, route oral; conditions: plasma; in short: as §1
Canis familiaris = test: Cardiotoxicity in dog assessed as electrocardiographic parameters up to 200 mg/kg; assay type: toxicity, organism-based, Canis lupus familiaris; parameters: dose 200 mg/kg; conditions: in vivo
[32] = Inhibition of calf thymus DNA-dependent RNA polymerase; parameters: species or system Bos taurus
Cytochrome P450 2C19 = Cytochrome P450 2C19 (Homo sapiens, UniProt P33261); test: Inhibition of CYP2C19 (unknown origin); assay type: ADME
Cytochrome P450 2C19, sequence (P33261 whole entry): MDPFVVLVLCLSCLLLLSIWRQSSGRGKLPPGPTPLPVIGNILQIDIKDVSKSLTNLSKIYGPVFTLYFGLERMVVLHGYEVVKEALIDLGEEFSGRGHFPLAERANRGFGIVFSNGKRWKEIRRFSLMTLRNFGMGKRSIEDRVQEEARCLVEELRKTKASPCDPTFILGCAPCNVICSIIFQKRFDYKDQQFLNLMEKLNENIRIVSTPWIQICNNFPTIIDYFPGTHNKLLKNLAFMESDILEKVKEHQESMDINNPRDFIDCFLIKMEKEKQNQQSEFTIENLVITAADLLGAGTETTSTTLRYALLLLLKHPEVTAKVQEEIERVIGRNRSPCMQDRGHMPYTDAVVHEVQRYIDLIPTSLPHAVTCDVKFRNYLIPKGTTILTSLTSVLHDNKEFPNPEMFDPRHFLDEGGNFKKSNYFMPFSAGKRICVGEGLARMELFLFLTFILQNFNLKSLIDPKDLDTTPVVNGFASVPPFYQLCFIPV

[33] = Plasma concentration in rat at 4 mg/kg, po cassette dosing after 2 hrs; assay type: ADME, organism-based; parameters: dose 4 mg/kg, route oral; in short: as §3
[34] = Mean residence time in monkey at 10 mg/kg, po; assay type: ADME, organism-based, Macaca mulatta; parameters: dose 10 mg/kg, route oral; conditions: rhesus monkey, in vivo; in short: as §1
[35] = Oral bioavailability in monkey at 10 mg/kg; assay type: ADME, organism-based, Macaca mulatta; conditions: rhesus monkey, in vivo; in short: as §1
[36] = target: Voltage-gated inwardly rectifying potassium channel KCNH2 (Homo sapiens, UniProt Q12809); test: Inhibition of human ERG channel at 0.8 uM
Voltage-gated inwardly rectifying potassium channel KCNH2, sequence (Q12809 whole entry): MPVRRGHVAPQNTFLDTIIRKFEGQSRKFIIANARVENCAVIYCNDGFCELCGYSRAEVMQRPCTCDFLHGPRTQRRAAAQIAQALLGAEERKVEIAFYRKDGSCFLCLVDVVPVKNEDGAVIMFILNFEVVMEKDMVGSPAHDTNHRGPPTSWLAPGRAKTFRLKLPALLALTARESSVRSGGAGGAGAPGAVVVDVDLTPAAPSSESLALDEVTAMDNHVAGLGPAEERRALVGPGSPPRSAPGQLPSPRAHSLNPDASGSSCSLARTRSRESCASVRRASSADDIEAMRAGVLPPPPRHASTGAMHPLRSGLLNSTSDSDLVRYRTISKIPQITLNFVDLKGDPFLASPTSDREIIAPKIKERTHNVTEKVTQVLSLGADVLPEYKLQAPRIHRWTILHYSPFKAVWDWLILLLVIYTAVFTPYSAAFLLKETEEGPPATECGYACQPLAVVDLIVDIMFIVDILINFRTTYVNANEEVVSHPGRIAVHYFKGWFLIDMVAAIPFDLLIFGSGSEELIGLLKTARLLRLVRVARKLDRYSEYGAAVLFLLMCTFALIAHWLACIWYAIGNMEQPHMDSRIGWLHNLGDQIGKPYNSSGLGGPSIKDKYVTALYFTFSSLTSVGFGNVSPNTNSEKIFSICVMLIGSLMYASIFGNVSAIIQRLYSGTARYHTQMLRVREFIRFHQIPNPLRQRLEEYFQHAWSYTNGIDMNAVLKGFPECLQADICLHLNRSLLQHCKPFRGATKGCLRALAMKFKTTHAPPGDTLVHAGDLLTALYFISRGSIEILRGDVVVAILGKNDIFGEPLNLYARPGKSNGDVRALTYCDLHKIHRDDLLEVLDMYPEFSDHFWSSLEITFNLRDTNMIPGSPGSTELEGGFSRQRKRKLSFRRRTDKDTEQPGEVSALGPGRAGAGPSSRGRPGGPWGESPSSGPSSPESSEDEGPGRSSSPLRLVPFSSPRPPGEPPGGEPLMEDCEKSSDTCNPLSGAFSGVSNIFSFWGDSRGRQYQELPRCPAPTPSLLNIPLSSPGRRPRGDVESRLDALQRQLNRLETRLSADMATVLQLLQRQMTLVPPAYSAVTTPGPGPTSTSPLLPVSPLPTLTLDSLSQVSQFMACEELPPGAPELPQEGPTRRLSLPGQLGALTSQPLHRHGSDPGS

[37] = Inhibition of recombinant Hepatitis C virus genotype 1b Con1 NS5B RNA dependent RNA polymerase delta21; parameters: species or system Hepatitis C virus subtype 1b
In short: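 Biochemical polymerase assay with C-terminally truncated genotype 1b NS5B∆21; IC50 taken as mean of duplicates.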

Cytochrome P450 3A4 = Cytochrome P450 3A4 (Homo sapiens, UniProt P08684); test: Inhibition of CYP3A4 (unknown origin); assay type: ADME
Cytochrome P450 3A4, sequence (P08684 whole entry): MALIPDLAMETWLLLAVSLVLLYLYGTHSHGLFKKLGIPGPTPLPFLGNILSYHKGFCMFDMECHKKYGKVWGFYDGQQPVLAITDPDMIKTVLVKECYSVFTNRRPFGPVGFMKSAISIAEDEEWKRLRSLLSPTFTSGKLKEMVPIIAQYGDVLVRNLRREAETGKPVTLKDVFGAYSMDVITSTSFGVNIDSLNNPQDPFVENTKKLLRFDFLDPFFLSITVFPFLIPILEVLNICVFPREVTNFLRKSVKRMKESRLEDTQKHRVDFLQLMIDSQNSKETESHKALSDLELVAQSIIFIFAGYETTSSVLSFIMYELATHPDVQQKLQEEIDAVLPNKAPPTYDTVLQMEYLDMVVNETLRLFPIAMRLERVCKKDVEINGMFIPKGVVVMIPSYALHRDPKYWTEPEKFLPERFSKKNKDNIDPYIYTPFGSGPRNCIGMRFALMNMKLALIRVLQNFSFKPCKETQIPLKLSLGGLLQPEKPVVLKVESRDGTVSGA

[38] = Cmax in rat at 10 mg/kg, po; assay type: ADME, organism-based; parameters: dose 10 mg/kg, route oral; conditions: in vivo; in short: as §1
[39] = Cmax in dog at 10 mg/kg, po; assay type: ADME, organism-based, Canis lupus familiaris; parameters: dose 10 mg/kg, route oral; conditions: in vivo; in short: as §1
Rhesus monkey [40] = test: Clearance in monkey at 2 mg/kg, iv; assay type: ADME, organism-based, Macaca mulatta; parameters: dose 2 mg/kg, route intravenous; conditions: in vivo; in short: as §2
Rhesus monkey [41] = test: Volume of distribution at steady state in monkey at 2 mg/kg, iv; assay type: ADME, organism-based, Macaca mulatta; parameters: dose 2 mg/kg, route intravenous; conditions: in vivo; in short: as §2

Cytochrome P450 2D6, sequence (P10635 whole entry): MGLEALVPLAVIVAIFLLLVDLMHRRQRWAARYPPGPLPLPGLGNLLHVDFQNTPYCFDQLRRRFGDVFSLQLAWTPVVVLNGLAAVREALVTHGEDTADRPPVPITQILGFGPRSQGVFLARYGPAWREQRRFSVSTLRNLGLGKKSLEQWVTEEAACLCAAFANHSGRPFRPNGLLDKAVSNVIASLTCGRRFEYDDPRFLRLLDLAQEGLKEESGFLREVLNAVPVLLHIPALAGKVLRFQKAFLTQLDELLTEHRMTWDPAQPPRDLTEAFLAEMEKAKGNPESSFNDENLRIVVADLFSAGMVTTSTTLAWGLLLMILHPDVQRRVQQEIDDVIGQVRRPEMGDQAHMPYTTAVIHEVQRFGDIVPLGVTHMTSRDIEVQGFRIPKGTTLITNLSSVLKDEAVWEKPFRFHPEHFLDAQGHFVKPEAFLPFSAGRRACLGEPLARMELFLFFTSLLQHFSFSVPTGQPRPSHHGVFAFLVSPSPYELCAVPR

SMILES: CCOc1cc(NC(=O)C2(NC(=O)c3ccc4c(C5CCCC5)c(-c5ncc(Cl)cn5)n(C)c4c3)CCC2)ccc1/C=C/C(=O)O
- IC50 (Cytochrome P450 2D6): > 30 µM
- EC50 (Hepatitis C virus [1]): 0.011 µM
- fraction unbound [2]: 0.004
- half-life [3]: 1.7 h
- logD [4]: 4.1
- MRT [5]: 8 h
- CC50 [6]: 38 µM
- IC50 (Cytochrome P450 2C9): 13.5 µM
- EC50 (Hepatitis C virus [7]): 0.029 µM
- IC50 (Cytochrome P450 1A2): > 30 µM
- clearance [8]: 1 mL/min/kg
- Vd [9]: 0.38 L/kg
- Vd [10]: 0.38 L/kg
- fold change (FC) (Hepatitis C virus [11]): 3.8
- half-life [12]: 1.73 h
- Cmax [13]: 9.6 µM
- t1/2 (Rhesus monkey [14]): 3 h
- Activity [15]: Non-toxic
- Activity (Salmonella typhimurium): Non-toxic
- Papp A→B [16]: 13 ×10⁻⁶ cm/s
- EC50 [17]: 0.013 µM
- half-life [18]: 4.5 h
- clearance [19]: 2.6 mL/min/kg
- half-life [20]: 2.4 h
- bioavailability [21]: 19%
- MRT [22]: 3.6 h
- concentration at 1 h [23]: 3.4 µM
- Papp A→B [24]: 13 ×10⁻⁶ cm/s
- pKa [25]: 6.5
- AUC [26]: 19 µM·h
- Kp at 6 h [27]: 5
- AUC [28]: 53 µM·h
- bioavailability [29]: 29%
- IC50 [30]: 0.11 µM
- AUC [31]: 76 µM·h
- Activity (Canis familiaris): Non-toxic
- IC50 [32]: 70 µM
- IC50 (Cytochrome P450 2C19): > 30 µM
- concentration at 2 h [33]: 2.3 µM
- MRT [34]: 6.1 h
- bioavailability [35]: 72%
- inhibition (INH) [36]: Not Active
- IC50 [37]: 0.084 µM
- IC50 (Cytochrome P450 3A4): > 30 µM
- Cmax [38]: 6.3 µM
- Cmax [39]: 8.1 µM
- CL (Rhesus monkey [40]): 3.6 mL/min/kg
- Vdss (Rhesus monkey [41]): 0.6 L/kg

SMILES: Cn1c(-c2ccccn2)c(C2CCCC2)c2ccc(C(=O)NC3(C(=O)Nc4ccc(/C=C/C(=O)O)cc4)CCC3)cc21 [BILB-1941]
- IC50 (Cytochrome P450 2D6): > 30 µM
- fraction unbound [2]: 0.008
- logD [4]: 3.3
- CC50 [6]: 93 µM
- IC50 (Cytochrome P450 2C9): 3.5 µM
- IC50 (Cytochrome P450 1A2): 13 µM
- fold change (FC) (Hepatitis C virus [11]): 3
- Papp A→B [24]: 11 ×10⁻⁶ cm/s
- pKa [25]: 4.5
- AUC [26]: 23 µM·h
- IC50 [30]: 0.06 µM
- bioavailability [35]: 70%
- IC50 [37]: 0.067 µM
